# Data from ChEMBL document CHEMBL3120153, “Novel Quinoline-Based P2-P4 Macrocyclic Derivatives As Pan-Genotypic HCV NS3/4a Protease Inhibitors” (ACS Med Chem Lett, 2014).
# Assays:
# [1] = target: NS3 protease (Hepatitis C virus subtype 1b, UniProt Q0ZMF1, A156V); experiment: Inhibition of Hepatitis C virus genotype 1b NS3/4A protease A156V mutant assessed as substrate cleavage using Ac-C(Eu)DDMEEAbu(COO)ASK(QSY7)-amide as substrate incubated for 30 mins prior to substrate addition by time-resolved fluorescence assay
# [2] = target: NS3 protease (Hepatitis C virus subtype 1b, UniProt Q0ZMF1, D168Y); experiment: Inhibition of Hepatitis C virus genotype 1b NS3/4A protease D168Y mutant assessed as substrate cleavage using Ac-C(Eu)DDMEEAbu(COO)ASK(QSY7)-amide as substrate incubated for 30 mins prior to substrate addition by time-resolved fluorescence assay
# [3] = target: NS3 protease (Hepatitis C virus subtype 1b, UniProt Q0ZMF1, R155K); experiment: Inhibition of Hepatitis C virus genotype 1b NS3/4A protease R155K mutant assessed as substrate cleavage using Ac-C(Eu)DDMEEAbu(COO)ASK(QSY7)-amide as substrate incubated for 30 mins prior to substrate addition by time-resolved fluorescence assay
# [4] = system: Hepatitis C virus; experiment: Antiviral activity against Hepatitis C virus genotype 3a infected in HuH7 cells assessed as reduction in replicon RNA level after 72 hrs by TaqMan-based RT-PCR analysis in presence of 10% FBS; format: functional, organism-based, Hepacivirus hominis; details: Huh-7, 72 h
# [5] = system: Hepatitis C virus; experiment: Ratio of MK-5172 EC50 to compound EC50 for Hepatitis C virus genotype 3a infected in HuH7 cells after 72 hrs by TaqMan-based RT-PCR analysis; format: functional, Hepacivirus hominis, Huh-7
# [6] = target: NS3 protease (Hepatitis C virus subtype 1b, UniProt Q0ZMF1, A156T); experiment: Inhibition of Hepatitis C virus genotype 1b NS3/4A protease A156T mutant assessed as substrate cleavage using Ac-C(Eu)DDMEEAbu(COO)ASK(QSY7)-amide as substrate incubated for 30 mins prior to substrate addition by time-resolved fluorescence assay
# [7] = system: Hepatitis C virus; experiment: Antiviral activity against Hepatitis C virus genotype 1b infected in HuH7 cells assessed as reduction in replicon RNA level after 72 hrs by TaqMan-based RT-PCR analysis in presence of 10% FBS; format: functional, organism-based, Hepacivirus hominis; details: Huh-7, 72 h
# [8] = Inhibition of Hepatitis C virus genotype 1b NS3/4A protease assessed as substrate cleavage using Ac-C(Eu)DDMEEAbu(COO)ASK(QSY7)-amide as substrate incubated for 30 mins prior to substrate addition by time-resolved fluorescence assay; set-up: species or system Hepatitis C virus subtype 1b
# [9] = Inhibition of Hepatitis C virus genotype 3a NS3/4A protease assessed as substrate cleavage using Ac-C(Eu)DDMEEAbu(COO)ASK(QSY7)-amide as substrate incubated for 30 mins prior to substrate addition by time-resolved fluorescence assay; set-up: species or system Hepatitis C virus subtype 3a
# [10] = AUC in rat at 5 mg/kg, po; format: ADME, organism-based; set-up: dose 5 mg/kg, route oral; details: plasma
# How it was run: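 Rats were dosed orally at 5 mg/kg, with the compound given in methyl cellulose vehicle.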
SMILES,IC50 [1] [nM],IC50 [2] [nM],IC50 [3] [nM],EC50 [4] [nM],Ratio EC50 [5],IC50 [6] [nM],EC50 [7] [nM],IC50 [8] [nM],IC50 [9] [nM],AUC [10] [µM·h]
C=C[C@@H]1C[C@]1(NC(=O)[C@@H]1C[C@@H]2CN1C(=O)[C@H](C1CCCCC1)NC(=O)O[C@@H]1C[C@H]1CCCCCc1c(nc3ccccc3c1O[C@H]1C[C@H]3CC[C@@H](C1)N3C)O2)C(=O)NS(=O)(=O)C1(C)CC1,0.55,0.27,0.1,0.26,14,0.42,0.62,0.04,0.41,1.2
C=C[C@@H]1C[C@]1(NC(=O)[C@@H]1C[C@@H]2CN1C(=O)[C@H](C1CCCCC1)NC(=O)O[C@@H]1C[C@H]1CCCCCc1c(nc3ccccc3c1OC1CCN(CC)CC1)O2)C(=O)NS(=O)(=O)C1(C)CC1,0.66,0.21,0.11,5.2,,0.91,0.53,0.03,0.41,2.3
C=C[C@@H]1C[C@]1(NC(=O)[C@@H]1C[C@@H]2CN1C(=O)[C@H](C1CCCCC1)NC(=O)O[C@@H]1C[C@H]1CCCCCc1c(nc3ccccc3c1OC1CCN(C)CC1)O2)C(=O)NS(=O)(=O)C1(C)CC1,0.91,0.29,0.06,3.1,,0.84,0.25,0.02,0.71,2.7
C=C[C@@H]1C[C@]1(NC(=O)[C@@H]1C[C@@H]2CN1C(=O)[C@H](C(C)(C)C)NC(=O)O[C@@H]1C[C@H]1CCCCCc1c(nc3ccccc3c1O[C@H]1C[C@H]3CC[C@@H](C1)N3CC)O2)C(=O)NS(=O)(=O)C1(C)CC1,0.33,0.04,0.01,1.06,,0.21,0.48,0.01,0.08,0.01
